{"data": "Measurements gathered from unrelated publications", "RPS6KA5 N-terminal kinase domain": "Ribosomal protein S6 kinase alpha-5, N-terminal kinase domain (RPS6KA5, Homo sapiens, UniProt O75582)", "RPS6KA5": "Ribosomal protein S6 kinase alpha-5 (RPS6KA5, Homo sapiens, UniProt O75582)", "RPS6KA5 C-terminal kinase domain": "Ribosomal protein S6 kinase alpha-5, C-terminal kinase domain (RPS6KA5, Homo sapiens, UniProt O75582)", "note": "Protocols differ between the studies behind these lines."}
{"Compound": "O=c1nc(-c2ccccn2)sc2ccccc12", "target": "RPS6KA5 N-terminal kinase domain", "test": "binding, competition with immobilised ligand", "setting": "1 µM", "quantity": "remaining binding", "value": "94%"}
{"Compound": "Nc1nc(NC2CCCCC2)sc1C(=O)c1ccccc1", "target": "RPS6KA5", "test": "enzyme activity, inhibitor", "setting": "10 µM", "quantity": "remaining activity", "value": "122%"}
{"Compound": "CN1CC(Oc2cnc(C#N)cc2-c2ccn3nc(NC(=O)C4CC4)cc3c2)C1", "target": "RPS6KA5", "test": "enzyme activity, inhibitor", "setting": "1 µM", "quantity": "inhibition", "value": "-7%"}
{"Compound": "COc1cc2ncnc(Nc3ccc(Oc4ccccc4)cc3C)c2cc1OC", "target": "RPS6KA5", "test": "enzyme activity, inhibitor", "setting": "1 µM", "quantity": "inhibition", "value": "2%"}
{"Compound": "CC(C)(C)c1nc(-c2cccc(NS(=O)(=O)c3c(F)cccc3F)c2F)c(-c2ccnc(N)n2)s1", "target": "RPS6KA5", "test": "enzyme activity, inhibitor, radiometric", "setting": "1 µM", "quantity": "remaining activity", "value": "97%"}
{"Compound": "Cc1cnc(NC2CCOCC2)nc1-n1cnc(C(=O)NC(CN)c2cc(F)cc(Cl)c2)c1 (stereo not drawn)", "target": "RPS6KA5", "test": "enzyme activity, inhibitor, radiometric", "setting": "1 µM", "quantity": "remaining activity", "value": "74%"}
{"Compound": "O=C(NC[C@@H]1[C@H]2CN(C(=O)OCc3cc(C(F)(F)F)cc(C(F)(F)F)c3)C[C@@H]12)c1ccc2[nH]nnc2c1", "target": "RPS6KA5 N-terminal kinase domain", "test": "cell-free assay, competition with immobilised ligand", "setting": "1 µM", "quantity": "remaining binding", "value": "100%"}
{"Compound": "COc1cc(Cl)c(C(=O)N[C@@H](CN[C@H]2CC[C@@H](N)CC2)Cc2ccc(C#N)cc2)cc1-c1ccc(CN[C@H](C)c2ccc(C)cc2)o1", "target": "RPS6KA5", "test": "enzyme activity, inhibitor", "setting": "1 µM", "quantity": "remaining activity", "value": "85%"}
{"Compound": "Nc1c(C(=O)NCc2ccc(C(=O)NCCCC3CCCCC3)cc2)cnn1-c1ccccc1", "target": "RPS6KA5 N-terminal kinase domain", "test": "cell-free assay, competition with immobilised ligand", "setting": "0.1 µM", "quantity": "remaining binding", "value": "94%"}
{"Compound": "Cc1ccc(Nc2nccc(N(C)c3ccc4c(C)n(C)nc4c3)n2)cc1S(N)(=O)=O", "target": "RPS6KA5", "test": "enzyme activity, inhibitor", "setting": "10 µM", "quantity": "inhibition", "value": "36%"}
{"Compound": "C[C@@H]1CCN(c2nccc(-c3cnn4ncccc34)n2)C1", "target": "RPS6KA5 C-terminal kinase domain", "test": "binding, competition with immobilised ligand", "setting": "1 µM", "quantity": "remaining binding", "value": "100%"}
{"Compound": "O=C(Nc1cnn(-c2csc(C(=O)NC3COC3)c2)c1)Nc1c(F)cccc1Cl", "target": "RPS6KA5", "test": "enzyme activity, inhibitor", "setting": "5 µM", "quantity": "remaining activity", "value": "104%"}
{"Compound": "COc1cc(-c2cn(C3CCc4c(F)cccc4N(CC(F)(F)F)C3=O)nn2)ccc1-n1cnc(C)c1 (stereo not drawn)", "target": "RPS6KA5 N-terminal kinase domain", "test": "cell-free assay, competition with immobilised ligand", "setting": "1 µM", "quantity": "remaining binding", "value": "100%"}
{"Compound": "COc1cc(/C=C/C(=O)CC(=O)/C=C/c2ccc(O)c(OC)c2)ccc1O", "target": "RPS6KA5", "test": "enzyme activity, inhibitor", "setting": "1 µM", "quantity": "activity vs control", "value": "92%"}
{"Compound": "C=CC(=O)Nc1cc(Nc2nccc(Nc3cc(Cl)c(F)cc3C(C)(C)O)n2)c(OC)cc1N1CC[C@@H](N(C)C)C1", "target": "RPS6KA5", "test": "enzyme activity, inhibitor", "setting": "1 µM", "quantity": "inhibition", "value": "26%"}
{"Compound": "CCc1ccccc1C(=O)Nc1n[nH]c2c(C)c(F)c(C3C(C#N)=C(C)N(C)C(C)=C3C#N)cc12", "target": "RPS6KA5 C-terminal kinase domain", "test": "cell-free assay, competition with immobilised ligand", "setting": "1 µM", "quantity": "remaining binding", "value": "90%"}
{"Compound": "FC(F)c1nc2ccccc2n1-c1nc(N2CCOCC2)nc(N2CCOCC2)n1", "target": "RPS6KA5", "test": "enzyme activity, inhibitor", "setting": "10 µM", "quantity": "remaining activity", "value": "89%"}
{"Compound": "Nc1nc(Nc2ccc(S(N)(=O)=O)cc2)nn1C(=O)c1c(F)cccc1F", "target": "RPS6KA5", "test": "cell-free assay", "setting": "0.5 µM", "quantity": "remaining signal", "value": "97.2%"}
{"Compound": "Cc1c(NC(=O)c2cc(C(N)=O)nc3cc(F)ccc23)c(C(F)(F)F)nn1Cc1ccc(C(C)(C)C)cc1", "target": "RPS6KA5 C-terminal kinase domain", "test": "cell-free assay, competition with immobilised ligand", "setting": "1 µM", "quantity": "remaining binding", "value": "89%"}
{"Compound": "Nc1ncnc2occ(-c3ccc(NC(=O)Nc4cc(C(F)(F)F)ccc4F)cc3)c12", "target": "RPS6KA5 C-terminal kinase domain", "test": "cell-free assay, inhibitor", "setting": "20 µM", "quantity": "remaining signal", "value": "23%"}
{"Compound": "c1cnn2ncc(-c3ccnc(N4CCC45COC5)n3)c2c1", "target": "RPS6KA5 C-terminal kinase domain", "test": "binding, competition with immobilised ligand", "setting": "1 µM", "quantity": "remaining binding", "value": "100%"}
{"Compound": "C[C@@H]1CCN(C(=O)CC#N)C[C@@H]1N(C)c1ncnc2[nH]ccc12", "target": "RPS6KA5", "test": "cell-free assay, inhibitor", "setting": "0.5 µM", "quantity": "remaining signal", "value": "94.8%"}
{"Compound": "NS(=O)(=O)c1cc(NC(=O)Cc2ccccc2)ccc1Oc1cccc(Cl)c1", "target": "RPS6KA5 N-terminal kinase domain", "test": "cell-free assay, competition with immobilised ligand", "setting": "1 µM", "quantity": "remaining binding", "value": "71%"}
{"Compound": "COc1cc(Nc2cnc(C#N)c(O[C@H](C)CN(C)C)n2)ncc1-c1cnn(C)c1", "target": "RPS6KA5", "test": "enzyme activity, inhibitor, radiometric", "setting": "1 µM", "quantity": "remaining activity", "value": "86%"}
{"Compound": "Nc1nc(Nc2ccccc2)sc1C(=O)c1c(F)cccc1F", "target": "RPS6KA5", "test": "enzyme activity, inhibitor", "setting": "10 µM", "quantity": "remaining activity", "value": "87%"}
{"Compound": "CC1CCCN1c1nccc(-c2cnn3ncccc23)n1 (stereo not drawn)", "target": "RPS6KA5 C-terminal kinase domain", "test": "binding, competition with immobilised ligand", "setting": "1 µM", "quantity": "remaining binding", "value": "100%"}
{"Compound": "N#CCCc1ccc2c(c1)-c1[nH]c3ccc([N+](=O)[O-])cc3c1CC(=O)N2", "target": "RPS6KA5", "test": "cell-free assay", "setting": "0.5 µM", "quantity": "remaining signal", "value": "94.2%"}
{"Compound": "CC(=O)N1CCC(c2ccc(C(=O)NC3=NCCN3)cc2C(F)(F)F)CC1", "target": "RPS6KA5 C-terminal kinase domain", "test": "cell-free assay, competition with immobilised ligand", "setting": "1 µM", "quantity": "remaining binding", "value": "70%"}
{"Compound": "CN(c1nccc(-c2cnn3ncccc23)n1)C1CC1", "target": "RPS6KA5 N-terminal kinase domain", "test": "binding, competition with immobilised ligand", "setting": "1 µM", "quantity": "remaining binding", "value": "100%"}
{"Compound": "CNCc1ccc(-c2cc(-c3nc(-c4ccc(S(=O)(=O)C(C)C)cc4)cnc3N)on2)cc1", "target": "RPS6KA5", "test": "enzyme activity, inhibitor", "setting": "0.4 µM", "quantity": "inhibition", "value": "0%"}
{"Compound": "Cc1ccc(C(=O)Nc2ccc(CN3CCN(C)CC3)c(C(F)(F)F)c2)cc1C#Cc1cnc2cccnn12", "target": "RPS6KA5", "test": "enzyme activity, inhibitor", "setting": "23.5 nM", "quantity": "activity vs control", "value": "96%"}
{"Compound": "CC(C)(O)[C@H]1CC[C@H](Nc2ccc3ncc(-c4cccc(C(F)(F)F)c4)n3n2)CC1", "target": "RPS6KA5", "test": "enzyme activity, inhibitor", "setting": "1 µM", "quantity": "remaining activity", "value": "98.9%"}
{"Compound": "Cn1c(=O)n(-c2ccc(C(C)(C)C#N)cc2)c2c3cc(-c4cnc5ccccc5c4)ccc3ncc21", "target": "RPS6KA5", "test": "enzyme activity, inhibitor", "setting": "10 µM", "quantity": "remaining activity", "value": "102%"}
{"Compound": "CNC(=O)c1cc(Oc2ccc(NC(=O)Nc3ccc(Cl)c(C(F)(F)F)c3)cc2)ccn1", "target": "RPS6KA5", "test": "enzyme activity, inhibitor", "setting": "10 µM", "quantity": "inhibition", "value": "8%"}
{"Compound": "Oc1cccc(-c2nc(N3CCOCC3)c3oc4ncccc4c3n2)c1", "target": "RPS6KA5", "test": "cell-free assay", "setting": "0.5 µM", "quantity": "remaining signal", "value": "86.5%"}
{"Compound": "N[C@@H]1CCN(c2nccc(-c3cnn4ncccc34)n2)C1", "target": "RPS6KA5 N-terminal kinase domain", "test": "binding, competition with immobilised ligand", "setting": "1 µM", "quantity": "remaining binding", "value": "94%"}
